According to ChEMBL document CHEMBL5058577, “EUbOPEN Chemogenomics Library 2 (Multiplex)” (2022):

System: U2OS
Assay: Multiplex assay against U2OS
Format: toxicity, cell-based
Details: human
Method in brief: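 Hoechst33342, BioTracker Green Microtubule Cytoskeleton Dye, MitoTracker Red and Annexin V Alexa Fluor 680 were added to live cells at seeding, and imaging on a CQ1 microscope at 37°C and 5% CO2 followed compound addition. Gating by CellPathfinder machine learning separated cells into Hoechst high-intensity objects or normal cells, then normal cells into healthy, pyknosed or fragmented nuclei, then pyknosed cells into mitotic or apoptotic. Per cents of healthy-nucleus cells are reported for the tubulin, mitochondrial-mass and membrane-permeability phenotypes.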

[1] = 12 h, 1 µM, compound concentration 1 uM, replicate 1
[2] = 12 h, 1 µM, compound concentration 1 uM, replicate 2
[3] = 12 h, 10 µM, compound concentration 10 uM, replicate 1
[4] = 12 h, 10 µM, compound concentration 10 uM, replicate 2
[5] = 24 h, 1 µM, compound concentration 1 uM, replicate 1
[6] = 24 h, 1 µM, compound concentration 1 uM, replicate 2
[7] = 24 h, 10 µM, compound concentration 10 uM, replicate 1
[8] = 24 h, 10 µM, compound concentration 10 uM, replicate 2
[9] = 48 h, 1 µM, compound concentration 1 uM, replicate 1
[10] = 48 h, 1 µM, compound concentration 1 uM, replicate 2
[11] = 48 h, 10 µM, compound concentration 10 uM, replicate 1
[12] = 48 h, 10 µM, compound concentration 10 uM, replicate 2

Cc1onc(-c2ccccc2Cl)c1C(=O)N(C)c1ccc(Cl)cc1
Population Apoptotic (%) [1]: 82%
Population Fragmented Nuclei (%) [1]: 26%
Population Healthy Nuclei (%) [1]: 67%
Population Hoechst High Intensity Objects (%) [1]: 0%
Population Membrane Permeable-Phenotype (%) [1]: 3%
Population Mitochondria Different-Phenotype (%) [1]: 2%
Population Mitotic Cells (%) [1]: 17%
Population Normal (%) [1]: 99%
Population Pyknosed Nuclei (%) [1]: 6%
Population Tubulin-Different-Phenotype (%) [1]: 1%
Total Cell Count [1]: 277
Population Apoptotic (%) [2]: 78%
Population Fragmented Nuclei (%) [2]: 10%
Population Healthy Nuclei (%) [2]: 79%
Population Hoechst High Intensity Objects (%) [2]: 1%
Population Membrane Permeable-Phenotype (%) [2]: 4%
Population Mitochondria Different-Phenotype (%) [2]: 1%
Population Mitotic Cells (%) [2]: 21%
Population Normal (%) [2]: 98%
Population Pyknosed Nuclei (%) [2]: 10%
Population Tubulin-Different-Phenotype (%) [2]: 3%
Total Cell Count [2]: 136
Population Apoptotic (%) [3]: 79%
Population Fragmented Nuclei (%) [3]: 28%
Population Healthy Nuclei (%) [3]: 58%
Population Hoechst High Intensity Objects (%) [3]: 4%
Population Membrane Permeable-Phenotype (%) [3]: 12%
Population Mitochondria Different-Phenotype (%) [3]: 5%
Population Mitotic Cells (%) [3]: 20%
Population Normal (%) [3]: 95%
Population Pyknosed Nuclei (%) [3]: 12%
Population Tubulin-Different-Phenotype (%) [3]: 5%
Total Cell Count [3]: 244
Population Apoptotic (%) [4]: 77%
Population Fragmented Nuclei (%) [4]: 24%
Population Healthy Nuclei (%) [4]: 56%
Population Hoechst High Intensity Objects (%) [4]: 0%
Population Membrane Permeable-Phenotype (%) [4]: 7%
Population Mitochondria Different-Phenotype (%) [4]: 6%
Population Mitotic Cells (%) [4]: 22%
Population Normal (%) [4]: 99%
Population Pyknosed Nuclei (%) [4]: 19%
Population Tubulin-Different-Phenotype (%) [4]: 4%
Total Cell Count [4]: 113
Population Apoptotic (%) [5]: 100%
Population Fragmented Nuclei (%) [5]: 23%
Population Healthy Nuclei (%) [5]: 70%
Population Hoechst High Intensity Objects (%) [5]: 0%
Population Membrane Permeable-Phenotype (%) [5]: 2%
Population Mitochondria Different-Phenotype (%) [5]: 2%
Population Mitotic Cells (%) [5]: 0%
Population Normal (%) [5]: 99%
Population Pyknosed Nuclei (%) [5]: 5%
Population Tubulin-Different-Phenotype (%) [5]: 0%
Total Cell Count [5]: 328
Population Apoptotic (%) [6]: 83%
Population Fragmented Nuclei (%) [6]: 11%
Population Healthy Nuclei (%) [6]: 81%
Population Hoechst High Intensity Objects (%) [6]: 1%
Population Membrane Permeable-Phenotype (%) [6]: 4%
Population Mitochondria Different-Phenotype (%) [6]: 5%
Population Mitotic Cells (%) [6]: 16%
Population Normal (%) [6]: 98%
Population Pyknosed Nuclei (%) [6]: 7%
Population Tubulin-Different-Phenotype (%) [6]: 2%
Total Cell Count [6]: 168
Population Apoptotic (%) [7]: 72%
Population Fragmented Nuclei (%) [7]: 26%
Population Healthy Nuclei (%) [7]: 62%
Population Hoechst High Intensity Objects (%) [7]: 3%
Population Membrane Permeable-Phenotype (%) [7]: 11%
Population Mitochondria Different-Phenotype (%) [7]: 6%
Population Mitotic Cells (%) [7]: 27%
Population Normal (%) [7]: 96%
Population Pyknosed Nuclei (%) [7]: 11%
Population Tubulin-Different-Phenotype (%) [7]: 4%
Total Cell Count [7]: 299
Population Apoptotic (%) [8]: 64%
Population Fragmented Nuclei (%) [8]: 20%
Population Healthy Nuclei (%) [8]: 66%
Population Membrane Permeable-Phenotype (%) [8]: 8%
Population Mitochondria Different-Phenotype (%) [8]: 7%
Population Mitotic Cells (%) [8]: 35%
Population Pyknosed Nuclei (%) [8]: 13%
Population Tubulin-Different-Phenotype (%) [8]: 7%
Total Cell Count [8]: 129
Population Apoptotic (%) [9]: 87%
Population Fragmented Nuclei (%) [9]: 16%
Population Healthy Nuclei (%) [9]: 75%
Population Hoechst High Intensity Objects (%) [9]: 2%
Population Membrane Permeable-Phenotype (%) [9]: 4%
Population Mitochondria Different-Phenotype (%) [9]: 3%
Population Mitotic Cells (%) [9]: 12%
Population Normal (%) [9]: 97%
Population Pyknosed Nuclei (%) [9]: 7%
Population Tubulin-Different-Phenotype (%) [9]: 2%
Total Cell Count [9]: 450
Population Apoptotic (%) [10]: 89%
Population Fragmented Nuclei (%) [10]: 12%
Population Hoechst High Intensity Objects (%) [10]: 1%
Population Membrane Permeable-Phenotype (%) [10]: 1%
Population Mitochondria Different-Phenotype (%) [10]: 2%
Population Mitotic Cells (%) [10]: 10%
Population Normal (%) [10]: 98%
Population Pyknosed Nuclei (%) [10]: 11%
Population Tubulin-Different-Phenotype (%) [10]: 1%
Total Cell Count [10]: 252
Population Apoptotic (%) [11]: 69%
Population Fragmented Nuclei (%) [11]: 22%
Population Healthy Nuclei (%) [11]: 67%
Population Hoechst High Intensity Objects (%) [11]: 3%
Population Membrane Permeable-Phenotype (%) [11]: 10%
Population Mitochondria Different-Phenotype (%) [11]: 5%
Population Mitotic Cells (%) [11]: 30%
Population Normal (%) [11]: 96%
Population Pyknosed Nuclei (%) [11]: 9%
Population Tubulin-Different-Phenotype (%) [11]: 4%
Total Cell Count [11]: 413
Population Apoptotic (%) [12]: 90%
Population Fragmented Nuclei (%) [12]: 23%
Population Healthy Nuclei (%) [12]: 65%
Population Hoechst High Intensity Objects (%) [12]: 2%
Population Membrane Permeable-Phenotype (%) [12]: 9%
Population Mitotic Cells (%) [12]: 10%
Population Normal (%) [12]: 97%
Population Pyknosed Nuclei (%) [12]: 11%
Population Tubulin-Different-Phenotype (%) [12]: 3%
Total Cell Count [12]: 182
